Experimental data taken from ChEMBL document CHEMBL1152555, “Design, synthesis and cruzain docking of 3-(4-substituted-aryl)-1,2,4-oxadiazole-N-acylhydrazones as anti-Trypanosoma cruzi agents” (Bioorg Med Chem, 2009).

Columns and labels:
Trypanosoma cruzi [1] = experiment: Antitrypanosomal activity against Trypanosoma cruzi trypomastigote Y strain after 24 hrs by trypan blue exclusion assay
[2] = Cytotoxicity against BALB/c mouse splenocyte assessed as [3H]thymidine incorporation by beta-counting; assay type: cell-based; conditions: splenocytes, read-out: MNCC
In short: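 Splenocytes from BALB/c mice were plated at 5 × 10⁶ cells per well in DMEM with FCS and gentamycin. Each compound was tested at […], in triplicate, from DMSO stock. Cells were given ³H-thymidine at 1 µCi per well for 24 h at 37 °C and 5% CO₂. Incorporation was compared with untreated wells. The reported value is the highest concentration reducing incorporation by less than 10%.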

Trypanosoma cruzi [3] = experiment: Antitrypanosomal activity against Trypanosoma cruzi Y strain
Mus musculus = experiment: Toxicity in mouse assessed as general toxicity at 100 mg/kg, ip after 72 hrs; assay type: organism-based; design: dose 100 mg/kg, route intraperitoneal; conditions: in vivo
In short: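 Mice received a single intraperitoneal dose of 100 mg/kg. They were watched for 72 h for general toxicity signs, including behavior and feeding, and for survival. Controls received only 100 µL of 30% DMSO:70% H₂O (v/v).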

Row | IC50 (Trypanosoma cruzi [1]; read-out: IC50) [µM] | IC50 (Trypanosoma cruzi [1]; read-out: pIC50 (converted)) [µM] | IC50 (Trypanosoma cruzi [3]) [µM] | Structure (SMILES) | MNTC [2] | Activity (Mus musculus)
1 | 2.1 |  |  | CN(C)c1ccc(C(=C2C=CC(=[N+](C)C)C=C2)c2ccc(N(C)C)cc2)cc1 [GENTIAN VIOLET] | < 1 µg/mL | 
2 | 17.9 | 17.8 | 47.8 | Cc1ccc(-c2noc(C(=O)N/N=C/c3ccc(O)cc3)n2)cc1 | < 1.1 µg/mL | 
3 |  |  | > 150 | CC(=O)Nc1ccc(/C=N/NC(=O)c2nc(-c3ccc(Br)cc3)no2)cc1 | 33 µg/mL | 
4 | 16.7 | 16.6 | 21 | O=C(N/N=C/c1ccc(O)cc1)c1nc(-c2ccc(F)cc2)no1 | < 1.1 µg/mL | 
5 |  |  | > 150 | CC(=O)Nc1ccc(/C=N/NC(=O)c2nc(-c3ccc([N+](=O)[O-])cc3)no2)cc1 | 33 µg/mL | 
6 | 3.6 | 3.63 | 14.2 | CC(=O)Nc1ccc(/C=N/NC(=O)c2nc(-c3ccccc3)no2)cc1 | 95 µM | Non-toxic
7 | 21.2 | 21.4 | 21.6 | O=C(N/N=C/c1ccc(O)cc1)c1nc(-c2ccc(Cl)cc2)no1 | < 1.1 µg/mL | 
8 | 100 | 100 | 127 | O=C(N/N=C/c1ccc(O)cc1)c1nc(-c2ccc(O)cc2)no1 | 100 µg/mL | 
9 | 21.3 | 21.4 | 25.2 | O=C(N/N=C/c1ccc(O)cc1)c1nc(-c2ccc([N+](=O)[O-])cc2)no1 | < 1.1 µg/mL | 
10 | 3.9 | 3.89 | 9.8 | CC(=O)Nc1ccc(/C=N/NC(=O)c2nc(-c3ccc(C)cc3)no2)cc1 | 30 µM | 
11 | 35.7 | 35.5 | 78.3 | O=C(N/N=C/c1ccc(O)cc1)c1nc(-c2ccccc2)no1 | 3.3 µg/mL | 
12 |  |  | > 150 | CC(=O)Nc1ccc(/C=N/NC(=O)c2nc(-c3ccc(O)cc3)no2)cc1 | 33 µg/mL | 
13 |  |  | > 150 | COc1ccc(-c2noc(C(=O)N/N=C/c3ccc(NC(C)=O)cc3)n2)cc1 | 100 µg/mL | 
14 |  |  | > 150 | CC(=O)Nc1ccc(/C=N/NC(=O)c2nc(-c3ccc(Cl)cc3)no2)cc1 | 100 µg/mL | 
15 | 20.5 | 20.4 | 19.6 | O=C(N/N=C/c1ccc(O)cc1)c1nc(-c2ccc(Br)cc2)no1 | 97 µM | Non-toxic
16 | 32.5 | 32.4 | 13.8 | COc1ccc(-c2noc(C(=O)N/N=C/c3ccc(O)cc3)n2)cc1 | 85 µM | 
17 |  |  | > 150 | CC(=O)Nc1ccc(/C=N/NC(=O)c2nc(-c3ccc(F)cc3)no2)cc1 | 33 µg/mL | 

Row | Structure (SMILES) | IC50 (Trypanosoma cruzi [1]; read-out: IC50) [µM] | IC50 (Trypanosoma cruzi [1]; read-out: pIC50 (converted)) [µM] | IC50 (Trypanosoma cruzi [3]) [µM] | MNTC [2] | Activity (Mus musculus)
18 | O=C(Cn1ccnc1[N+](=O)[O-])NCc1ccccc1 [BENZNIDAZOLE] |  | 5.01 |  | 100 µg/mL | 
